Results taken from ChEMBL document CHEMBL3091313, “Amino acids derived benzoxazepines: design, synthesis and antitumor activity” (Bioorg Med Chem Lett, 2013).
Activity calls are given as the source filed them. The calls are words filed in the database; no cut-off is given here.

Key:
[1] = tested on: MCF7; experiment: Antiproliferative activity against human MCF7 cells after 24 hrs by MTT assay; assay type: functional, cell-based; conditions: MCF7, 24 h
In short: (§1)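 MCF-7 (ER+ve) and MDA-MB-231 (ER-ve) breast cancer cells were exposed to compound or vehicle. Viability was read by MTT and expressed as % cell death versus vehicle, with 4-hydroxytamoxifen as positive control. IC50 came from three independent experiments, each in triplicate.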

[2] = tested on: MCF7; experiment: Cell cycle arrest in human MCF7 cells assessed as accumulation at G1 phase at 5 uM after 24 hrs using propidium iodide staining by flow cytometry (reference value: 67.73 %); assay type: functional
[3] = Safety index, ratio of IC50 for HEK293 cells to IC50 for human MCF7 cells; assay type: toxicity, cell-based; conditions: HEK293 cells versus MCF7 cells, read-out: Ratio IC50
In short: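 Cell death was assessed by MTT assay after 72 h exposure. The ratio was calculated as the HEK-293 IC50 divided by the MCF-7 EC50.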

[4] = tested on: MCF7; experiment: Induction of apoptosis in human MCF7 cells assessed as reduction in cell viability at 5 uM after 24 hrs by MTT assay in presence of LEHD-FMK; assay type: functional, cell-based
[5] = tested on: MDA-MB-231; experiment: Cell cycle arrest in human MDA-MB-231 cells assessed as accumulation at G1 phase at 1 uM after 24 hrs using propidium iodide staining by flow cytometry (reference value: 52.67 %); assay type: functional
[6] = tested on: MCF7; experiment: Cell cycle arrest in human MCF7 cells assessed as accumulation at G2 phase at 5 uM after 24 hrs using propidium iodide staining by flow cytometry (reference value: 7.46 %); assay type: functional
[7] = tested on: MDA-MB-231; experiment: Cell cycle arrest in human MDA-MB-231 cells assessed as apoptosis at 3 uM after 24 hrs using propidium iodide staining by flow cytometry (reference value: 0.10 %); assay type: functional
[8] = tested on: MCF7; experiment: Induction of apoptosis in human MCF7 cells assessed as increase in Bax/Bcl2 ratio at 5 uM after 6 to 24 hrs by immunoblotting method; assay type: functional, cell-based
[9] = tested on: MCF7; experiment: Cell cycle arrest in human MCF7 cells assessed as accumulation at G2 phase at 1 uM after 24 hrs using propidium iodide staining by flow cytometry (reference value: 7.46 %); assay type: functional
[10] = tested on: MCF7; experiment: Induction of apoptosis in human MCF7 cells assessed as reduction in mitochondrial membrane potential at 1 to 5 uM after 12 hrs by Jc-1 staining-based flow cytometry; assay type: functional, cell-based
[11] = tested on: MDA-MB-231; experiment: Cell cycle arrest in human MDA-MB-231 cells assessed as apoptosis at 5 uM after 24 hrs using propidium iodide staining by flow cytometry (reference value: 0.10 %); assay type: functional
[12] = tested on: MCF7; experiment: Cell cycle arrest in human MCF7 cells assessed as decrease in E2F mRNA level at 1 to 5 uM after 12 hrs by QRT-PCR method; assay type: functional, cell-based
[13] = tested on: MCF7; experiment: Induction of apoptosis in human MCF7 cells assessed as phosphatidylserine exposure after 24 hrs using annexin V/PI staining by flow cytometry; assay type: functional, cell-based
In short: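 MCF-7 cells were exposed to vehicle or the indicated compound concentrations for 24 h. Phosphatidylserine exposure was then measured by flow cytometry after staining with FITC-labelled Annexin V and propidium iodide. Apoptotic cell fractions were read from dot plots relative to vehicle.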

[14] = tested on: MCF7; experiment: Cell cycle arrest in human MCF7 cells assessed as decrease in cyclin D1 protein level at 5 uM after 12 to 24 hrs by immunoblotting method; assay type: functional, cell-based
[15] = tested on: MDA-MB-231; experiment: Cell cycle arrest in human MDA-MB-231 cells assessed as accumulation at S phase at 1 uM after 24 hrs using propidium iodide staining by flow cytometry (reference value: 28.59 %); assay type: functional
[16] = tested on: MCF7; experiment: Cell cycle arrest in human MCF7 cells assessed as accumulation at S phase at 1 uM after 24 hrs using propidium iodide staining by flow cytometry (reference value: 24.81 %); assay type: functional
[17] = tested on: MCF7; experiment: Cell cycle arrest in human MCF7 cells assessed as accumulation at G1 phase at 3 uM after 24 hrs using propidium iodide staining by flow cytometry (reference value: 67.73 %); assay type: functional
[18] = tested on: MCF7; experiment: Induction of apoptosis in human MCF7 cells assessed as caspase-9 cleavage at 5 uM after 6 hrs by immunoblotting method; assay type: functional, cell-based
[19] = tested on: MDA-MB-231; experiment: Cell cycle arrest in human MDA-MB-231 cells assessed as accumulation at G2 phase at 5 uM after 24 hrs using propidium iodide staining by flow cytometry (reference value: 18.75 %); assay type: functional
[20] = tested on: MCF7; experiment: Cell cycle arrest in human MCF7 cells assessed as accumulation at S phase at 3 uM after 24 hrs using propidium iodide staining by flow cytometry (reference value: 24.81 %); assay type: functional
[21] = tested on: MCF7; experiment: Cytotoxicity against human MCF7 cells assessed as reduction in membrane integrity at IC50 by LDH release assay; assay type: functional, cell-based
In short: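 Membrane integrity was assessed in MCF-7 cells exposed to a range of compound concentrations, by measuring LDH released into the culture medium.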

[22] = tested on: MCF7; experiment: Cell cycle arrest in human MCF7 cells assessed as increase in p27 mRNA level at 1 to 5 uM after 12 hrs by QRT-PCR method; assay type: functional, cell-based
[23] = tested on: MCF7; experiment: Antiproliferative activity against human MCF7 cells after 48 hrs by MTT assay; assay type: functional, cell-based; conditions: MCF7, 48 h; in short: as §1
[24] = tested on: MCF7; experiment: Cell cycle arrest in human MCF7 cells assessed as accumulation at S phase at 5 uM after 24 hrs using propidium iodide staining by flow cytometry (reference value: 24.81 %); assay type: functional
[25] = tested on: MCF7; experiment: Antitumor activity against human MCF7 cells xenografted in athymic nude mouse assessed as reduction in tumor volume at 16 mg/kg/day, po for 21 days measured after 21 days relative to control; assay type: functional; design: scale not given: the % may be the effect or the level left
[26] = tested on: MCF7; experiment: Induction of apoptosis in human MCF7 cells assessed as caspase-8 cleavage at 5 uM after 6 hrs by immunoblotting method; assay type: functional, cell-based
[27] = tested on: MCF7; experiment: Cell cycle arrest in human MCF7 cells assessed as increase in p27 protein level at 5 uM after 12 to 24 hrs by immunoblotting method; assay type: functional, cell-based

## Cc1ccc(S(=O)(=O)N2Cc3ccccc3OC[C@@H]2Cc2ccc(OCCN3CCCCCC3)cc2)cc1.Cl
[1]
  IC50: 6.78 µM
[2]
  Activity: 86.22%
[3]
  selectivity ratio: 16.4
[4]
  Activity: inactive
[5]
  Activity: 67.73%
[6]
  Activity: 6.44%
[7]
  Activity: 3.61%
[8]
  Activity: Active
[9]
  Activity: 6.97%
[10]
  Activity: Active
[11]
  Activity: 1.47%
[12]
  Activity: Active
[13]
  Activity: Dose-dependent effect
[14]
  Activity: Active
[15]
  Activity: 24.81%
[16]
  Activity: 18.93%
[17]
  Activity: 86.96%
[18]
  Activity: Active
[19]
  Activity: 6.48%
[20]
  Activity: 6.18%
[21]
  Activity: inactive
[22]
  Activity: Active
[23]
  IC50: 3.55 µM
[24]
  Activity: 7.34%
[25]
  Activity: 50%
[26]
  Activity: Active
[27]
  Activity: Active
